Compound activity from PubChem BioAssay.
S1P4 antagonist – antagonists of human S1P4 receptor; S1P4-expressing cells, antagonist mode, reporter read-out; inhibition, % at 4.98 µM; O95977; 220,000 compounds, 0.26% hits; in the data active = inhibition above about 29%;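 also: 0% = wells stimulated with agonist and 100% = vehicle wells without agonist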
TNAP inh hi DEA – blocks human TNAP under high phosphate acceptor concentration. inhibition, % at 20 µM. purified TNAP, CDP-star luminescence, 1 M DEA. 200,000 compounds, 0.03% hits;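 active = over 50% inhibition of tissue-nonspecific alkaline phosphatase at 20 µM in the single-dose screen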;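 also: plate controls were DMSO wells for no effect and EDTA-quenched wells as full inhibition for full effect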
TNAP act hi DEA – TNAP (human) activation, high acceptor. P05186. 200,000 tested, under 10 active. AID 1136. purified TNAP, CDP-star luminescence, 1 M DEA, 30 min; stronger effect = higher value; 0 = EDTA background, 1 = DMSO-only activity. activation factor at 20 µM;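 active = activation factor at least 2 at 20 µM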
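Dosing: 20 µM single point. System: human TNAP. Amount: TNAP 1/800 final. Incubation: 30 min, room temperature. Read-out: TNAP activation factor scaled between EDTA and DMSO control wells. Signal: luminescence from CDP-star hydrolysis. Medium: 1 M DEA, pH 9.8, Mg2+, Zn2+. Control set: EDTA negative control, DMSO positive control.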
S1P3 antagonist – antagonists of human S1P3 receptor | 170,000 compounds, 0.27% hits | AID 485 | CHO S1P3 NFAT-BLA reporter, FRET fluorescence, antagonist mode | inhibition, % at 4.98 µM | Q99500;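 active = inhibition above the plate cutoff, the mean inhibition of test wells on that plate plus 3 SD, cut at about 28% in these data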;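 also: cells challenged with S1P at its EC80 of 0.8 µM; blue over green emission ratio from cleaved BLA substrate after 4 h stimulation; 0% = S1P-stimulated wells and 100% = unstimulated DMSO-only wells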
S1P4 ag – agonists of human S1P4 receptor; S1P4-expressing cell line, agonist reporter assay; activation, % at 4.98 µM; 220,000 compounds, 0.35% hits; in the data active = activation above about 11%;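 also: 0% = DMSO vehicle and 100% = reference agonist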
TNAP inh no acc – inhibitors of human TNAP without phosphate acceptor; purified TNAP, CDP-star luminescence, 30 min; inhibition, % at 20 µM; 200,000 compounds, 0.26% hits; AID 1012;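 active = tissue-nonspecific alkaline phosphatase inhibition above about 50% at 20 µM in the single-dose screen, limit read from the data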;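 also: 0% = DMSO negative control and 100% = EDTA positive control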
S1P4 antag cf – human S1P4 antagonism, confirmation; inhibition, % at 4.98 µM; shares compounds with S1P4 antagonist; S1P4-expressing cell line, antagonist mode, reporter read-out; 520 compounds, 71% hits; in the data active = inhibition above about 30%
S1P1 antag – counter-screen for S1P4 antagonists: antagonists of human S1P1; 520 compounds, 37% hits; shares compounds with S1P4 antagonist; AID 1564; inhibition, % at 4.98 µM; cell-based S1P1 antagonist counterscreen, inhibition; in the data active = inhibition above about 40%;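 also: receptor stimulated with S1P near its EC80; 0% = agonist stimulated wells and 100% = vehicle only wells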
Target sequence (P21453 whole entry, looked up): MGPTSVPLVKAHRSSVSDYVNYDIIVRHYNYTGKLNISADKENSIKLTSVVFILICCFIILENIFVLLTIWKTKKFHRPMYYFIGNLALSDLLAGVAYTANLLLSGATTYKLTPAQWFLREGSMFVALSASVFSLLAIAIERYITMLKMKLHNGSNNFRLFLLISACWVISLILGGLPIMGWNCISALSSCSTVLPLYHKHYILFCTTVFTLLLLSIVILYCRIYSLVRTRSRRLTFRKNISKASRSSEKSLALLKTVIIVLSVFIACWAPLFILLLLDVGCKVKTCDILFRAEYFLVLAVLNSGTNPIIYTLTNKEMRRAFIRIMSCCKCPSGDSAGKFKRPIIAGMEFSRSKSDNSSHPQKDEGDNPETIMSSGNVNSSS
Active calls of the source: *; · = no result given. This is a sample that favours compounds with a hit; in the whole collection about 1.1% have one here.

SMILES	S1P4 antagonist	TNAP inh hi DEA	TNAP act hi DEA	S1P3 antagonist	S1P4 ag	TNAP inh no acc	S1P4 antag cf	S1P1 antag
CC(=O)n1cc(N(C(=O)CCl)c2ccc(C)cc2)c2ccccc21	29*	·	·	-13	1	·	106*	45*
Cc1ccc(C)c(OCC(=O)Nc2ccc3c(c2)OCO3)c1C	30*	-6	1.1	8	0	-10	2	6
Cc1oc2c(c1C(=O)NCc1cccnc1)C(=O)c1ccccc1C2=O	90*	-4	1	-12	0	-9	116*	107*
O=[N+]([O-])c1ccc(C(O)C23CN4CN(CN(C4)C2)C3)cc1 (configuration not stated)	-4	-4	1	0	0	-14	·	·
COc1ccc(NC(=O)CCC(=O)OCc2ccc([N+](=O)[O-])cc2)cc1	-9	0	1	-16	3	-2	·	·
Cc1ccc(C(=O)N/C(=C\c2ccc(-c3ccc(Cl)cc3)o2)C(=O)NCCCN(C)C)cc1	36*	-5	1.1	-2	-1	-3	2	-5
COc1ccc(Nc2nc(Nc3ccc(OC)cc3)nc(SC3=NCCS3)n2)cc1	29*	-2	1	·	-2	13	47*	21
CCc1cc(=O)[nH]c(SCCC(F)=C(F)F)n1	-1	-4	1	-14	1	-9	·	·
COc1cc(NC(=O)Cn2ncc(Cl)c(Cl)c2=O)c(C)cc1[N+](=O)[O-]	93*	3	1	-15	10	4	119*	40*
CN(C)CCCNc1nc2sc3c(c2c(=O)n1CCc1ccccc1)CCCCC3	6	·	·	5	0	·	·	·
COc1cc(/C=C/C(=O)O)cc(S(=O)(=O)NCCCC(=O)O)c1OC	-11	7	0.9	3	-1	3	·	·
CC(C)(C)c1ccc(OCc2ccc(C(=O)N/N=C/c3ccc(O)c(O)c3)cc2)cc1	33*	9	0.9	8	0	-9	63*	27
CCOc1cc(CNCCc2ccc(S(N)(=O)=O)cc2)ccc1OCc1ccc(Cl)cc1	37*	-6	1.1	·	-6	-8	40*	28
Oc1[nH]c2ccc(Br)cc2c1N=NC(=S)N1CCOCC1	33*	·	·	-3	-1	·	102*	58*
O=C(CSc1nnc(-c2ccccn2)n1Cc1ccccc1)N1CCOCC1	4	-7	1.1	-19	2	-8	·	·
CC(/C=C(\NC(=O)c1ccccc1)C(=O)N=Nc1c(O)[nH]c2ccc(C)cc12)=C\c1ccccc1	35*	3	1	·	-4	2	18	22
Cc1ccc(-c2nc(CS(=O)CC(=O)NC3CCC(C)CC3)c(C)o2)cc1 (configuration not stated)	78*	-2	1	19	1	7	12	34
C=CCn1cnc2c(nnn2Cc2ccc(F)cc2)c1=O	4	·	·	6	1	·	·	·
COc1cc(Cl)c(C)cc1NC(=O)c1ccc2c(SCC(=O)O)c3c(nc2c1)CCCC3	-3	-1	1	7	2	-9	·	·
CC(C)n1c(O)c(N=NC(=O)Cc2csc(N3CCOCC3)n2)c2ccccc21	-2	-2	1	-8	0	9	·	·
CCS(=O)(=O)N1CCC(C(=O)NCCCN2CCCC2)CC1	32*	-2	1	13	-1	-8	12	15
CC1CCC/C(=N\NC(=O)Nc2ccccc2)C1 (configuration not stated)	9	-3	1	-9	1	-20	·	·
Cn1c(=O)[nH]c(=O)c2c1nc([N+](=O)[O-])n2Cc1ccccc1	51*	·	·	-3	-1	·	68*	56*
